NPY-Y1 antag = antagonists of human neuropeptide Y receptor Y1; inhibition, % at 3.6 µM; AID 1040; 1% of 200,000 active; P25929; HEK293-CNG Y1 cells, membrane potential fluorescence; NPY at EC95, then isoproterenol;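 active = inhibition above the campaign mean inhibition of all tested compounds plus 3 SD, cut at about 20% in these data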;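 note: 0% = DMSO wells given NPY plus isoproterenol and 100% = isoproterenol alone without NPY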
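Material: HEK293 cells co-expressing NPY Y1 receptor and cyclic-nucleotide gated channel. Timing: compound incubation 1 h at room temperature, readout 45 min post-stimulation. Signal: fluorescence, membrane potential probe.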
NPY-Y2 PAM-ag = human NPY-Y2 potentiation or agonism, primary screen; P49146; cells expressing NPY-Y2, potentiator/agonist read-out; activation, % at 3.6 µM; 0.45% of 220,000 active; AID 1359; in the data active = activation above about 27%;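 note: cells stimulated with NPY near EC25 plus isoproterenol at EC100; 0% = vehicle plus submaximal agonist and 100% = vehicle plus saturating agonist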
Target sequence (P49146 whole entry, looked up): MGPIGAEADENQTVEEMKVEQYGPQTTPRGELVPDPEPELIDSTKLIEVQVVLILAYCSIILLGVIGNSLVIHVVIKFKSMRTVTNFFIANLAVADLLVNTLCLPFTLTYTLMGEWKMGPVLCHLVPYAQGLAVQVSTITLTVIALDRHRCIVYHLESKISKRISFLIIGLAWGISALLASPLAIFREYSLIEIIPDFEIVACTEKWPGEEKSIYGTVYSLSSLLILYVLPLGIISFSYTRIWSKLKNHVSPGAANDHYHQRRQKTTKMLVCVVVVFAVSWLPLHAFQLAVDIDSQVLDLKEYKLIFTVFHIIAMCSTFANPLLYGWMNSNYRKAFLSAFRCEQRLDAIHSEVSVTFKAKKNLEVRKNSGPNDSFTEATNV
NPY-Y1 PAM-ag = potentiators or agonists of human neuropeptide Y receptor Y1; 0.37% of 220,000 active; AID 1304; P25929; activation, % at 3.6 µM; NPY-Y1 expressing cells, potentiator/agonist activation; in the data active = activation above about 33%, passing the limit was not always enough;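 note: cells stimulated with NPY at EC10 then isoproterenol at EC100; 0% = low agonist plus stimulus and 100% = saturating agonist plus stimulus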
EP2 modulator = modulates human prostaglandin E2 receptor EP2 signaling. P43116. EP2-expressing cells, cAMP HTRF FRET, PGE2 co-stimulation. 0.83% of 260,000 active. induction, % at 25 µM. AID 940;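 active = compounds whose cAMP rise, as percent of the full-agonist control response, exceeds 60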;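 note: rat C6 glioma line stably carrying human EP2 under a CMV promoter; the protocol text gives 20 µM as final concentration; 100% = response of wells given 1 µM PGE2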
EP2 antag = blocks the human prostaglandin E2 receptor EP2 | P43116 | C6 glioma cells expressing human EP2, cAMP TR-FRET; cells stimulated with saturating PGE2 | inhibition, % at 25 µM | 0.52% of 260,000 active | AID 1422;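 active = percent inhibition above 40 after rounding to a whole number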;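 note: rat C6 glioma host cells with rolipram phosphodiesterase inhibitor present; the protocol text gives 20 µM as final concentration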
NPY Y2 blocker = antagonists of human neuropeptide Y receptor Y2; P49146; NPY-Y2 expressing cells, antagonist mode; inhibition, % at 2.7 µM; 0.99% of 140,000 active; AID 793;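 note: 0% = vehicle with agonist challenge and 100% = reference antagonist with challenge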
NPY1 antag conf = human NPY-Y1 antagonism, confirmation; inhibition, % at 3.6 µM; shares compounds with NPY-Y1 antag; HEK293-CNG NPY-Y1, membrane potential fluorescence, cAMP; NPY challenge against isoproterenol-raised cAMP; AID 1254; 21% of 1,200 active; in the data active = inhibition above about 20%;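 note: 0% = vehicle with agonist plus stimulus and 100% = stimulus alone without agonist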
NPY-Y2 antag ct = antagonizes human NPY-Y2, counter-screen to NPY-Y1 antagonists. 28% of 1,200 active. shares compounds with NPY-Y1 antag. inhibition, % at 3.6 µM. HEK293 NPY-Y2 CNG membrane potential fluorescence, antagonism; cells given NPY, then isoproterenol;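 note: 0% = DMSO with agonist challenge and 100% = reference antagonist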
* marks the source's active call; other numbers are inactive results; nt = no result given. This is a sample that favours compounds with a hit; in the whole collection about 2.8% have one here. Cut-off read from the data, not from the text of the source, unless noted: active = inhibition above about 17%; inactive = the rest.

SMILES	NPY-Y1 antag	NPY-Y2 PAM-ag	NPY-Y1 PAM-ag	EP2 modulator	EP2 antag	NPY Y2 blocker	NPY1 antag conf	NPY-Y2 antag ct
COc1ccc(C2=NN(C(=O)CCC(=O)O)C(c3ccco3)C2)cc1OC (centres undefined)	nt	nt	nt	9	7	nt	nt	nt
Cc1ccccc1NC(=S)NC(=O)c1cc(-c2ccccc2)nc2ccccc12	21*	-83	-90	31	13	12	28*	38*
COc1ccc(C(=O)C2CCCN(Cc3cccn3-c3ccccn3)C2)cc1F (centres undefined)	22*	45*	55*	-36	8	nt	14	-1
COC(=O)COc1ccc2c(-c3cccc([N+](=O)[O-])c3)cc(=O)oc2c1	0	-6	8	13	18	1	nt	nt
CCCCNCC(O)(c1ccc(Cl)cc1)c1ccc(Cl)cc1	26*	-18	-11	-7	2	nt	19	17*
Cc1ccc[n+](CC(=O)OC2CC(C)CCC2C(C)C)c1 (centres undefined)	nt	nt	nt	36	11	nt	nt	nt
CCOc1ccc(C(=O)Nc2nnc(C(CC)CC)s2)cc1OCC	nt	nt	nt	-26	11	nt	nt	nt
CCOc1ccccc1CNc1n[nH]c2nc(C)cc(C(F)(F)F)c12	nt	nt	nt	19	nt	nt	nt	nt
O=C(COc1ccccc1)N(CCc1ccccc1)c1nc(-c2ccc(F)cc2)cs1	37*	-32	-45	27	nt	8	13	19*
COc1ccc(OC)c(CNc2nc3ccccc3n2CCN2CCCCC2)c1	33*	-6	-20	-20	7	15	22*	18*
CCOC(=O)c1cnc(SCCc2ccccc2)nc1N	21*	-19	-2	15	9	8	8	7
O=C(NNc1cccc(Cl)n1)c1ccccc1CC[N+](=O)[O-]	23*	8	20	-2	5	nt	2	-1
N#Cc1nc(Cc2ccccc2)oc1N1CCC(Cc2ccccc2)CC1	15	-10	-8	-2	13	12	nt	nt
Cc1ccccc1OCCN(C#N)c1nc(N(C)C)nc(N(C)C)n1	28*	-28	-51	55	9	nt	12	19*
COCCCN1C(=O)/C(=C\c2cccc(OC)c2O)C(C(=O)OC)=C1C	nt	nt	nt	-28	15	nt	nt	nt
Cc1cccn2c(CNC3CCCc4ccccc43)c(C(=O)N3CCCCC3)nc12 (centres undefined)	24*	-24	-5	9	5	nt	8	6
COc1cc(C2/C(=C(/O)c3ccc(C)cc3)C(=O)C(=O)N2CCCN2CCOCC2)ccc1O (centres undefined)	nt	nt	nt	-19	15	nt	nt	nt
Cn1c(Oc2ccccc2NCc2cccc(Br)c2)cc(=O)n(C)c1=O	25*	-9	-12	24	7	5	11	6
O=C(Nc1cccc2ccccc12)N1CCCCC1	nt	nt	nt	14	16	nt	nt	nt
COCCN1Cc2cccc(C(=O)Nc3cc(OC)ccc3OC)c2C1=O	34*	-2	-12	-9	nt	3	27*	62*
CCCn1c(SCc2ccc(Cl)cc2)nc2c1c(=O)[nH]c(=O)n2C	24*	-8	-33	48	4	12	22*	40*
C#CCOc1ccc(C2C(C#N)=C(N)OC3=C2C(=O)CCC3)cc1OCC (centres undefined)	nt	nt	nt	31	7	nt	nt	nt
Cc1cc(OCC(C)C)ccc1/C(O)=C1/C(=O)C(=O)N(Cc2cccnc2)C1c1ccncc1 (centres undefined)	-2	2	13	60	29	0	nt	nt
Cc1ccc2cc3cc(C(=O)NCCCN4CCc5ccccc5C4)oc3nc2c1	21*	-33	-98	-77	19	8	3	3
Cc1ccc2c(c1)NC(C(C)(C)C)CO2 (centres undefined)	2	-2	3	-19	4	2	nt	nt

Bioassay records from PubChem.
